Source: ChEMBL document CHEMBL3102784, “Salicylanilide diethyl phosphates: synthesis, antimicrobial activity and cytotoxicity” (Bioorg Med Chem, 2014)
Values after ≈ are worked out from the molar mass of the structure shown. Active and inactive are the calls of the source. The rule behind the calls is not given here.

Assays:
[1] = system: Staphylococcus epidermidis; assay: Antibacterial activity against Staphylococcus epidermidis H 6966/08 after 24 hrs by broth microdilution method; type: functional; details: H 6966/08, 24 h
How it was run: (§1)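 Broth microdilution in Mueller–Hinton broth, compounds dissolved in DMSO, tested over a dilution series from 500 downward. MIC taken as ≥95% growth reduction (IC95) versus drug-free control. Benzylpenicillin comparator. Readings at 24 and 48 h.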

Candida tropicalis = assay: Antifungal activity against Candida tropicalis 156 at 500 micromol/L after 24 to 48 hrs by broth microdilution method; type: functional, organism-based
How it was run: (§2)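 Broth microdilution in RPMI 1640 with glutamine, fluconazole as reference. For yeasts, MIC is ≥80% growth reduction (IC80) versus control. For filamentous fungi, the value is expressed as IC50. Readings at 24 and 48 h.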

[2] = system: Mycobacterium tuberculosis; assay: Antimycobacterial activity against Mycobacterium tuberculosis H37Rv My 331/88 after 21 days; type: functional; details: H37Rv My 331/88, 504 h
How it was run: (§3)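 Micromethod MIC in Šula's semisynthetic medium at 37 °C. Compounds added in DMSO at 1000 down to 0.032 µmol/L. Isoniazid standard in sterile water at 0.5–250 µmol/L. Inocula: H37Rv 10^3, M. avium 10^5, M. kansasii 10^4. Read at 14 and 21 d, plus 7 d for M. kansasii.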

Mycobacterium kansasii [3] = assay: Antimycobacterial activity against Mycobacterium kansasii 6509/96 after 21 days; type: functional; details: 6509/96, 504 h; how it was run: as §3
Staphylococcus aureus [4] = assay: Antibacterial activity against methicillin-resistant Staphylococcus aureus H 5996/08 after 48 hrs by broth microdilution method; type: functional; details: H 5996/08, 48 h; how it was run: as §1
[5] = system: Trichophyton mentagrophytes; assay: Antifungal activity against Trichophyton mentagrophytes 445 after 120 hrs by broth microdilution method; type: functional; details: Trichophyton mentagrophytes, 445, 120 h
How it was run: (§4)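 Filamentous dermatophyte tested by broth microdilution in RPMI 1640 with glutamine, fluconazole as reference. Value expressed as IC50 relative to growth control. Read at 72 and 120 h.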

HepG2 = assay: Cytotoxicity against human HepG2 cells after 24 hrs by CellTiter assay; type: cell-based; details: HepG2, 24 h
How it was run: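 HepG2 cells (passage 27–33) in MEM with 10% FBS, L-glutamine and NEAA, seeded at 1×10^4 per well. Treated next day with compounds at 0.1–100 µM (or 0.1–25 µmol/L), triplicates, <1% DMSO, for 24 h at 37 °C, 5% CO2. MTS reagent added for 2 h, absorbance read at 490 nm. IC50 taken against untreated (100%) and 10% DMSO (0%) controls.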

Lichtheimia corymbifera [6] = assay: Antifungal activity against Absidia corymbifera 272 after 48 hrs by broth microdilution method; type: functional; details: Lichtheimia corymbifera, 272, 48 h; how it was run: as §2
Candida albicans [7] = assay: Antifungal activity against Candida albicans ATCC 44859 after 48 hrs by broth microdilution method; type: functional; details: ATCC 44859, 48 h; how it was run: as §2
Aspergillus fumigatus [8] = assay: Antifungal activity against Aspergillus fumigatus 231 after 24 hrs by broth microdilution method; type: functional; details: Aspergillus fumigatus, 231, 24 h; how it was run: as §2
Trichosporon asahii [9] = assay: Antifungal activity against Trichosporon asahii 1188 after 48 hrs by broth microdilution method; type: functional; details: Trichosporon asahii, 1188, 48 h; how it was run: as §2
Klebsiella pneumoniae [10] = assay: Antibacterial activity against ESBL-positive Klebsiella pneumoniae J 14368/08 at 500 micromol/L after 24 to 48 hrs by broth microdilution method; type: functional, organism-based; how it was run: as §1
Nakaseomyces glabratus = assay: Antifungal activity against Candida glabrata 20/I at 500 micromol/L after 24 to 48 hrs by broth microdilution method; type: functional, organism-based; how it was run: as §2
Pichia kudriavzevii [11] = assay: Antifungal activity against Candida krusei E28 after 24 hrs by broth microdilution method; type: functional; details: E28, 24 h; how it was run: as §2
Aspergillus fumigatus [12] = assay: Antifungal activity against Aspergillus fumigatus 231 after 48 hrs by broth microdilution method; type: functional; details: Aspergillus fumigatus, 231, 48 h; how it was run: as §2
[13] = system: Mycobacterium tuberculosis; assay: Antimycobacterial activity against Mycobacterium tuberculosis H37Rv My 331/88 after 14 days; type: functional; details: H37Rv My 331/88, 336 h; how it was run: as §3
Trichosporon asahii [14] = assay: Antifungal activity against Trichosporon asahii 1188 after 24 hrs by broth microdilution method; type: functional; details: Trichosporon asahii, 1188, 24 h; how it was run: as §2
Lichtheimia corymbifera [15] = assay: Antifungal activity against Absidia corymbifera 272 after 24 hrs by broth microdilution method; type: functional; details: Lichtheimia corymbifera, 272, 24 h; how it was run: as §2
Mycobacterium avium [16] = assay: Antimycobacterial activity against isoniazid, rifampicin, ethambutol and ofloxacin-resistant Mycobacterium avium My 330/88 after 21 days; type: functional; details: My 330/88, 504 h; how it was run: as §3
Staphylococcus aureus [17] = assay: Antibacterial activity against Staphylococcus aureus CCM 4516/08 after 24 hrs by broth microdilution method; type: functional; details: CCM 4516/08, 24 h; how it was run: as §1
[18] = system: Trichophyton mentagrophytes; assay: Antifungal activity against Trichophyton mentagrophytes 445 after 72 hrs by broth microdilution method; type: functional; details: Trichophyton mentagrophytes, 445, 72 h; how it was run: as §4
Staphylococcus aureus [19] = assay: Antibacterial activity against Staphylococcus aureus CCM 4516/08 after 48 hrs by broth microdilution method; type: functional; details: CCM 4516/08, 48 h; how it was run: as §1
Mycobacterium kansasii [20] = assay: Antimycobacterial activity against Mycobacterium kansasii My 235/80 after 21 days; type: functional; details: My 235/80, 504 h; how it was run: as §3
Escherichia coli = assay: Antibacterial activity against Escherichia coli CCM 4517 at 500 micromol/L after 24 to 48 hrs by broth microdilution method; type: functional, organism-based; how it was run: as §1
Pseudomonas aeruginosa = assay: Antibacterial activity against Pseudomonas aeruginosa CCM 1961 at 500 micromol/L after 24 to 48 hrs by broth microdilution method; type: functional, organism-based; how it was run: as §1
Staphylococcus aureus [21] = assay: Antibacterial activity against methicillin-resistant Staphylococcus aureus H 5996/08 after 24 hrs by broth microdilution method; type: functional; details: H 5996/08, 24 h; how it was run: as §1
Pichia kudriavzevii [22] = assay: Antifungal activity against Candida krusei E28 after 48 hrs by broth microdilution method; type: functional; details: E28, 48 h; how it was run: as §2
Mycobacterium kansasii [23] = assay: Antimycobacterial activity against Mycobacterium kansasii 6509/96 after 7 days; type: functional; details: 6509/96, 168 h; how it was run: as §3
Mycobacterium avium [24] = assay: Antimycobacterial activity against isoniazid, rifampicin, ethambutol and ofloxacin-resistant Mycobacterium avium My 330/88 after 14 days; type: functional; details: My 330/88, 336 h; how it was run: as §3
Enterococcus sp. = assay: Antibacterial activity against Enterococcus sp. J 14365/08 at 500 micromol/L after 24 to 48 hrs by broth microdilution method; type: functional, organism-based; how it was run: as §1
Klebsiella pneumoniae [25] = assay: Antibacterial activity against Klebsiella pneumoniae D 11750/08 at 500 micromol/L after 24 to 48 hrs by broth microdilution method; type: functional, organism-based; how it was run: as §1
[26] = system: Staphylococcus epidermidis; assay: Antibacterial activity against Staphylococcus epidermidis H 6966/08 after 48 hrs by broth microdilution method; type: functional; details: H 6966/08, 48 h; how it was run: as §1
Mycobacterium kansasii [27] = assay: Antimycobacterial activity against Mycobacterium kansasii 6509/96 after 14 days; type: functional; details: 6509/96, 336 h; how it was run: as §3
Candida albicans [28] = assay: Antifungal activity against Candida albicans ATCC 44859 after 24 hrs by broth microdilution method; type: functional; details: ATCC 44859, 24 h; how it was run: as §2
Mycobacterium kansasii [29] = assay: Antimycobacterial activity against Mycobacterium kansasii My 235/80 after 7 days; type: functional; details: My 235/80, 168 h; how it was run: as §3
Mycobacterium kansasii [30] = assay: Antimycobacterial activity against Mycobacterium kansasii My 235/80 after 14 days; type: functional; details: My 235/80, 336 h; how it was run: as §3

| SMILES | MIC95 [1] | Activity (Candida tropicalis) | MIC [2] | MIC (Mycobacterium kansasii [3]) | MIC95 (Staphylococcus aureus [4]) | MIC50 [5] | IC50 (HepG2) | MIC50 (Lichtheimia corymbifera [6]) | MIC80 (Candida albicans [7]) | MIC50 (Aspergillus fumigatus [8]) | MIC80 (Trichosporon asahii [9]) | Activity (Klebsiella pneumoniae [10]) | Activity (Nakaseomyces glabratus) | MIC80 (Pichia kudriavzevii [11]) | MIC50 (Aspergillus fumigatus [12]) | MIC [13] | MIC80 (Trichosporon asahii [14]) | MIC50 (Lichtheimia corymbifera [15]) | MIC (Mycobacterium avium [16]) | MIC95 (Staphylococcus aureus [17]) | other results |
| --- | --- | --- | --- | --- | --- | --- | --- | --- | --- | --- | --- | --- | --- | --- | --- | --- | --- | --- | --- | --- | --- |
| CCOP(=O)(OCC)Oc1ccc(Cl)cc1C(=O)Nc1ccc(Br)cc1 | 125 µM (≈ 57.8 µg/mL) | inactive | 2 µM (≈ 0.925 µg/mL) | 8 µM (≈ 3.7 µg/mL) | > 500 µM | 250 µM (≈ 116 µg/mL) | 1.56 µM | > 500 µM | > 500 µM | > 500 µM | > 500 µM | inactive | inactive | > 500 µM | > 500 µM | 2 µM (≈ 0.925 µg/mL) | > 500 µM | > 500 µM | 8 µM (≈ 3.7 µg/mL) | 125 µM (≈ 57.8 µg/mL) | MIC50 [18]: 250 µM (≈ 116 µg/mL); MIC95 (Staphylococcus aureus [19]): 125 µM (≈ 57.8 µg/mL); MIC (Mycobacterium kansasii [20]): 8 µM (≈ 3.7 µg/mL); Activity (Escherichia coli): inactive; Activity (Pseudomonas aeruginosa): inactive; MIC95 (Staphylococcus aureus [21]): > 500 µM; MIC80 (Pichia kudriavzevii [22]): > 500 µM; MIC (Mycobacterium kansasii [23]): 4 µM (≈ 1.85 µg/mL); MIC (Mycobacterium avium [24]): 8 µM (≈ 3.7 µg/mL); Activity (Enterococcus sp.): inactive; Activity (Klebsiella pneumoniae [25]): inactive; MIC95 [26]: 125 µM (≈ 57.8 µg/mL); MIC (Mycobacterium kansasii [27]): 8 µM (≈ 3.7 µg/mL); MIC80 (Candida albicans [28]): > 500 µM; MIC (Mycobacterium kansasii [29]): 4 µM (≈ 1.85 µg/mL); MIC (Mycobacterium kansasii [30]): 8 µM (≈ 3.7 µg/mL) |
| CCOP(=O)(OCC)Oc1cc(Cl)ccc1C(=O)Nc1cccc(C(F)(F)F)c1 | 15.6 µM (≈ 7.06 µg/mL) | inactive | 4 µM (≈ 1.81 µg/mL) | 8 µM (≈ 3.61 µg/mL) | 62.5 µM (≈ 28.2 µg/mL) | 31.2 µM (≈ 14.1 µg/mL) | 3.85 µM | > 500 µM | > 500 µM | > 500 µM | > 500 µM | inactive | inactive | > 500 µM | > 500 µM | 4 µM (≈ 1.81 µg/mL) | > 500 µM | > 500 µM | 16 µM (≈ 7.23 µg/mL) | 31.2 µM (≈ 14.1 µg/mL) | MIC50 [18]: 31.2 µM (≈ 14.1 µg/mL); MIC95 (Staphylococcus aureus [19]): 62.5 µM (≈ 28.2 µg/mL); MIC (Mycobacterium kansasii [20]): 4 µM (≈ 1.81 µg/mL); Activity (Escherichia coli): inactive; Activity (Pseudomonas aeruginosa): inactive; MIC95 (Staphylococcus aureus [21]): 31.2 µM (≈ 14.1 µg/mL); MIC80 (Pichia kudriavzevii [22]): > 500 µM; MIC (Mycobacterium kansasii [23]): 4 µM (≈ 1.81 µg/mL); MIC (Mycobacterium avium [24]): 16 µM (≈ 7.23 µg/mL); Activity (Enterococcus sp.): inactive; Activity (Klebsiella pneumoniae [25]): inactive; MIC95 [26]: 31.2 µM (≈ 14.1 µg/mL); MIC (Mycobacterium kansasii [27]): 8 µM (≈ 3.61 µg/mL); MIC80 (Candida albicans [28]): > 500 µM; MIC (Mycobacterium kansasii [29]): 2 µM (≈ 0.904 µg/mL); MIC (Mycobacterium kansasii [30]): 4 µM (≈ 1.81 µg/mL) |
